Experimental data gathered from unrelated publications.
CDK4: Cyclin-dependent kinase 4 (CDK4, Homo sapiens, UniProt P11802)

For CCOC(=O)[C@H]1Cc2c(cc([N+](=O)[O-])cc2[N+](=O)[O-])[C@H](O)[C@]12C(=O)Nc1ccc(F)cc12, the inhibition was 32.6% (CDK4; cell-free assay; inhibitor; TR-FRET; 1 µM).
Clc1cccc(-c2c[nH]c3nccc(N4CCOCC4)c23)c1 gave a ΔTm of over 7.4 °C (Serine/threonine-protein kinase 3 (STK3, Homo sapiens, UniProt Q13188); thermal stability; DSF).
For COc1ncccc1-c1cnn2ccc(N3CCN(C(=O)OC(C)C)CC3)nc12, the remaining binding was 100% (Myosin-IIIb (MYO3B, Homo sapiens, UniProt Q8WXR4); binding; competition with immobilised ligand; 1 µM).
Cc1nn(C)cc1-c1nc2c(N3CCN(Cc4ccc(Cl)cc4)CC3)c(Cl)cnc2[nH]1 gave a remaining binding of 55% (Serine/threonine-protein kinase MRCK beta (CDC42BPB, Homo sapiens, UniProt Q9Y5S2); binding; competition with immobilised ligand; 1 µM).
For CCOC(=O)[C@H]1Cc2c(cc([N+](=O)[O-])cc2[N+](=O)[O-])[C@@H](O)[C@@]12C(=O)Nc1ccc([N+](=O)[O-])cc12, the inhibition was 42.8% (CDK4; cell-free assay; inhibitor; TR-FRET; 1 µM).
With C#Cc1n[nH]c2c(-c3cn([C@@H](C)c4ccccn4)c(=O)[nH]c3=O)cc(F)cc12 the inhibition was 10% (Tyrosine-protein kinase Fes/Fps (FES, Homo sapiens, UniProt P07332); enzyme activity; inhibitor; 0.1 µM).
With Nc1ncc(-c2nc(N3CCOCC3)nc(N3CCOCC3)n2)c(C(F)F)n1 the remaining binding was 83% (Fibroblast growth factor receptor 3 (FGFR3, Homo sapiens, UniProt P22607, G697C); cell-free assay; competition with immobilised ligand; 10 µM).
The inhibition of COCCCOc1cc(C[C@@H](C[C@H](N)[C@@H](O)C[C@H](C(=O)NCC(C)(C)C(N)=O)C(C)C)C(C)C)ccc1OC is reported as 70% (Renin (REN, Homo sapiens, UniProt P00797); enzyme activity; inhibitor; 10 nM).
The Km of COC(=O)[C@H](CCCNC(=N)N)NC(=O)c1ccccc1 is reported as 10.8 mM (Protein-arginine deiminase type-3 (PADI3, Homo sapiens, UniProt Q9ULW8); enzyme activity; substrate).
